In ChEMBL document CHEMBL1137701, “Synthesis, characterization and antimicrobial activity of Co(II), Zn(II) and Cd(II) complexes with N-benzyloxycarbonyl-S-phenylalanine” (2009):
≈ marks a conversion by molar mass, not a printed value.

Experiments:
Assay type in all cases: functional
Bacillus subtilis [1] = test: Antibacterial activity against Bacillus subtilis ATCC 6633 at 10 ug/disk after 24 hrs by agar diffusion method; conditions: ATCC 6633, 24 h, read-out: IZ
Method in brief: (§1)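 Reference antibiotic discs (ampicillin or amikacin) placed on 4-mm Mueller-Hinton agar inoculated to semiconfluent growth from 2×10^6 CFU/ml suspensions. Incubation 24 h at 37 °C, then inhibition zone diameter read in mm. Triplicate, averaged; done per NCCLS 1993 disc standard.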

Enterococcus faecalis [2] = test: Antibacterial activity against Enterococcus faecalis ATCC 29212 at 10 ug/disk after 24 hrs by agar diffusion method; conditions: ATCC 29212, 24 h, read-out: IZ; method in brief: as §1
Staphylococcus aureus [3] = test: Antibacterial activity against Staphylococcus aureus ATCC 25923 at 10 ug/disk after 24 hrs by agar diffusion method; conditions: ATCC 25923, 24 h, read-out: IZ; method in brief: as §1
Pseudomonas aeruginosa [4] = test: Antibacterial activity against Pseudomonas aeruginosa ATCC 27853 at 10 ug/disk after 24 hrs by agar diffusion method; conditions: ATCC 27853, 24 h, read-out: IZ; method in brief: as §1
Klebsiella pneumoniae [5] = test: Antibacterial activity against Klebsiella pneumoniae NCIMB 9111 after 24 hrs by broth microdilution method; conditions: NCIMB 9111, 24 h
Method in brief: (§2)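 Broth microdilution in Mueller-Hinton broth, run to NCCLS (2001). Overnight cultures were set to 2×10^6 CFU/ml final per well. Compounds were dissolved in 1% DMSO and tested as two-fold serial dilutions. TTC (0.05% final) served as growth indicator. Growth was read by absorbance at 600 nm after 24 h at 37 °C. MIC was the lowest concentration with no visible growth. Triplicate, with two growth controls.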

[6] = test system: Staphylococcus epidermidis; test: Antibacterial activity against Staphylococcus epidermidis ATCC 12228 at 10 ug/disk after 24 hrs by agar diffusion method; conditions: ATCC 12228, 24 h, read-out: IZ; method in brief: as §1
Klebsiella pneumoniae [7] = test: Antibacterial activity against Klebsiella pneumoniae NCIMB 9111 at 10 ug/disk after 24 hrs by agar diffusion method; conditions: NCIMB 9111, 24 h, read-out: IZ; method in brief: as §1
Escherichia coli [8] = test: Antibacterial activity against Escherichia coli ATCC 25922 at 10 ug/disk after 24 hrs by agar diffusion method; conditions: ATCC 25922, 24 h, read-out: IZ
Micrococcus luteus [9] = test: Antibacterial activity against Micrococcus luteus ATCC 10240 at 10 ug/disk after 24 hrs by agar diffusion method; conditions: ATCC 10240, 24 h, read-out: IZ; method in brief: as §1
Pseudomonas aeruginosa [10] = test: Antibacterial activity against Pseudomonas aeruginosa ATCC 27853 after 24 hrs by broth microdilution method; conditions: ATCC 27853, 24 h; method in brief: as §2
Escherichia coli [11] = test: Antibacterial activity against Escherichia coli ATCC 25922 after 24 hrs by broth microdilution method; conditions: ATCC 25922, 24 h; method in brief: as §2
Micrococcus luteus [12] = test: Antibacterial activity against Micrococcus luteus ATCC 10240 after 24 hrs by broth microdilution method; conditions: ATCC 10240, 24 h; method in brief: as §2
Enterococcus faecalis [13] = test: Antibacterial activity against Enterococcus faecalis ATCC 29212 after 24 hrs by broth microdilution method; conditions: ATCC 29212, 24 h; method in brief: as §2
[14] = test system: Staphylococcus epidermidis; test: Antibacterial activity against Staphylococcus epidermidis ATCC 12228 after 24 hrs by broth microdilution method; conditions: ATCC 12228, 24 h; method in brief: as §2
Staphylococcus aureus [15] = test: Antibacterial activity against Staphylococcus aureus ATCC 25923 after 24 hrs by broth microdilution method; conditions: ATCC 25923, 24 h; method in brief: as §2
Bacillus subtilis [16] = test: Antibacterial activity against Bacillus subtilis ATCC 6633 after 24 hrs by broth microdilution method; conditions: ATCC 6633, 24 h; method in brief: as §2
[17] = test system: Staphylococcus epidermidis; test: Antibacterial activity against Staphylococcus epidermidis ATCC 12228 at 20 ug/disk after 24 hrs by agar diffusion method; conditions: ATCC 12228, 24 h, read-out: IZ
Method in brief: (§3)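 Disc diffusion on 4-mm Mueller-Hinton agar, inoculated from 24 h MHB cultures (37 °C) diluted to 2×10^6 CFU/ml to give semiconfluent growth. 6-mm discs were impregnated with 1 mg/ml DMSO stock solutions. Plates were incubated 24 h at 37 °C and inhibition zone diameters measured in mm. DMSO solvent control; triplicate, averaged.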

Escherichia coli [18] = test: Antibacterial activity against Escherichia coli ATCC 25922 at 20 ug/disk after 24 hrs by agar diffusion method; conditions: ATCC 25922, 24 h, read-out: IZ; method in brief: as §3
Staphylococcus aureus [19] = test: Antibacterial activity against Staphylococcus aureus ATCC 25923 at 20 ug/disk after 24 hrs by agar diffusion method; conditions: ATCC 25923, 24 h, read-out: IZ; method in brief: as §3
Bacillus subtilis [20] = test: Antibacterial activity against Bacillus subtilis ATCC 6633 at 20 ug/disk after 24 hrs by agar diffusion method; conditions: ATCC 6633, 24 h, read-out: IZ; method in brief: as §3
Candida albicans [21] = test: Antifungal activity against Candida albicans ATCC 24433 after 48 hrs by broth microdilution method
Method in brief: (§4)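 Broth microdilution (NCCLS) in Sabouraud dextrose broth, 2×10^5 CFU/ml per well. Compounds in 1% DMSO were two-fold serially diluted over 62.5–1000, with 0.05% final triphenyltetrazolium chloride as growth indicator. Plates were incubated 48 h at 26 °C and growth read by absorbance at 600 nm. MIC is the lowest concentration without visible growth. Triplicate, with two growth controls.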

Micrococcus luteus [22] = test: Antibacterial activity against Micrococcus luteus ATCC 10240 at 20 ug/disk after 24 hrs by agar diffusion method; conditions: ATCC 10240, 24 h, read-out: IZ; method in brief: as §3
Pseudomonas aeruginosa [23] = test: Antibacterial activity against Pseudomonas aeruginosa ATCC 27853 at 20 ug/disk after 24 hrs by agar diffusion method; conditions: ATCC 27853, 24 h, read-out: IZ; method in brief: as §3
Candida albicans [24] = test: Antifungal activity against Candida albicans ATCC 10259 at 20 ug/disk after 72 hrs by agar diffusion method; conditions: ATCC 10259, 72 h, read-out: IZ
Method in brief: (§5)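 Candida albicans grown 24 h at 25 °C in Sabouraud dextrose broth and diluted to 1×10^8 CFU/ml. This inoculum was spread on 4-mm Sabouraud dextrose agar. 6-mm discs were impregnated with 1 mg/ml DMSO stock solutions and incubated 72 h at 26 °C. Inhibition zone diameters measured in mm; DMSO control; triplicate, averaged.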

Klebsiella pneumoniae [25] = test: Antibacterial activity against Klebsiella pneumoniae NCIMB 9111 at 20 ug/disk after 24 hrs by agar diffusion method; conditions: NCIMB 9111, 24 h, read-out: IZ; method in brief: as §3
Enterococcus faecalis [26] = test: Antibacterial activity against Enterococcus faecalis ATCC 29212 at 20 ug/disk after 24 hrs by agar diffusion method; conditions: ATCC 29212, 24 h, read-out: IZ; method in brief: as §3
Candida albicans [27] = test: Antifungal activity against Candida albicans ATCC 24433 at 20 ug/disk after 72 hrs by agar diffusion method; conditions: ATCC 24433, 72 h, read-out: IZ; method in brief: as §5
Candida albicans [28] = test: Antifungal activity against Candida albicans ATCC 10259 after 48 hrs by broth microdilution method; method in brief: as §4

Row | Compound | zone of inhibition at 10 µg/disc (Bacillus subtilis [1]) [mm] | zone of inhibition at 10 µg/disc (Enterococcus faecalis [2]) [mm] | zone of inhibition at 10 µg/disc (Staphylococcus aureus [3]) [mm] | MBC (Klebsiella pneumoniae [5]) [µM] | MIC (Klebsiella pneumoniae [5]) [µM] | zone of inhibition at 10 µg/disc [6] [mm] | zone of inhibition at 10 µg/disc (Klebsiella pneumoniae [7]) [mm] | zone of inhibition at 10 µg/disc (Escherichia coli [8]) [mm] | zone of inhibition at 10 µg/disc (Micrococcus luteus [9]) [mm] | MBC (Pseudomonas aeruginosa [10]) [µM] | MIC (Pseudomonas aeruginosa [10]) [µM] | MBC (Escherichia coli [11]) [µM] | MIC (Escherichia coli [11]) [µM] | MBC (Micrococcus luteus [12]) [µM] | MIC (Micrococcus luteus [12]) [µM] | MBC (Enterococcus faecalis [13]) [µM] | MIC (Enterococcus faecalis [13]) [µM] | MBC [14] [µM] | MIC [14] [µM] | MBC (Staphylococcus aureus [15]) [µM] | also measured
1 | NCC[C@H](O)C(=O)N[C@@H]1C[C@H](N)[C@@H](O[C@H]2O[C@H](CN)[C@@H](O)[C@H](O)[C@H]2O)[C@H](O)[C@H]1O[C@H]1O[C@H](CO)[C@@H](O)[C@H](N)[C@H]1O [AMIKACIN] | 32 | 23 | 25 | 9 (≈ 5.27 µg/mL) | 3 (≈ 1.76 µg/mL) | 33 | 25 | 30 | 31 | 12 (≈ 7.03 µg/mL) | 6 (≈ 3.51 µg/mL) | 6 (≈ 3.51 µg/mL) | 3 (≈ 1.76 µg/mL) | – | – | – | – | – | – | – | zone of inhibition at 10 µg/disc (Pseudomonas aeruginosa [4]): 30 mm
2 | CC1(C)S[C@@H]2[C@H](NC(=O)[C@H](N)c3ccccc3)C(=O)N2[C@H]1C(=O)O [AMPICILLIN] | 15 | 16 | 26 | 33 (≈ 11.5 µg/mL) | 11 (≈ 3.84 µg/mL) | 12 | 23 | 18 | 33 | 46 (≈ 16.1 µg/mL) | 23 (≈ 8.04 µg/mL) | 22 (≈ 7.69 µg/mL) | 11 (≈ 3.84 µg/mL) | 2 (≈ 0.699 µg/mL) | 1 (≈ 0.349 µg/mL) | 6 (≈ 2.1 µg/mL) | 3 (≈ 1.05 µg/mL) | 6 (≈ 2.1 µg/mL) | 3 (≈ 1.05 µg/mL) | 4 (≈ 1.4 µg/mL) | MBC (Bacillus subtilis [16]): 10 µM (≈ 3.49 µg/mL); MIC (Bacillus subtilis [16]): 5 µM (≈ 1.75 µg/mL)
3 | O=C(N[C@@H](Cc1ccccc1)C(=O)O)OCc1ccccc1 | – | – | – | > 3340 | 3340 (≈ 1000 µg/mL) | – | – | – | – | > 3340 | > 3340 | > 3340 | 3340 (≈ 1000 µg/mL) | > 3340 | 3340 (≈ 1000 µg/mL) | > 3340 | > 3340 | > 3340 | 3340 (≈ 1000 µg/mL) | > 3340 | zone of inhibition at 20 µg/disc [17]: 8 mm; zone of inhibition at 20 µg/disc (Escherichia coli [18]): 0 mm; zone of inhibition at 20 µg/disc (Staphylococcus aureus [19]): 0 mm; zone of inhibition at 20 µg/disc (Bacillus subtilis [20]): 0 mm; MFC (Candida albicans [21]; ATCC 24433, 48 h): 1660 µM (≈ 497 µg/mL); MIC (Candida albicans [21]; ATCC 24433, 48 h): 830 µM (≈ 248 µg/mL); zone of inhibition at 20 µg/disc (Micrococcus luteus [22]): 0 mm; zone of inhibition at 20 µg/disc (Pseudomonas aeruginosa [23]): 0 mm; zone of inhibition at 20 µg/disc (Candida albicans [24]): 0 mm; MIC (Staphylococcus aureus [15]): 3340 µM (≈ 1000 µg/mL); zone of inhibition at 20 µg/disc (Klebsiella pneumoniae [25]): 0 mm; zone of inhibition at 20 µg/disc (Enterococcus faecalis [26]): 0 mm; zone of inhibition at 20 µg/disc (Candida albicans [27]): 0 mm; MBC (Bacillus subtilis [16]): 3340 µM (≈ 1000 µg/mL); MIC (Bacillus subtilis [16]): 1670 µM (≈ 500 µg/mL); MFC (Candida albicans [28]; ATCC 10259, 48 h): 1660 µM (≈ 497 µg/mL); MIC (Candida albicans [28]; ATCC 10259, 48 h): 830 µM (≈ 248 µg/mL)
4 | NYSTATIN | – | – | – | – | – | – | – | – | – | – | – | – | – | – | – | – | – | – | – | – | MFC (Candida albicans [21]): 60 µM; MIC (Candida albicans [21]): 30 µM; MFC (Candida albicans [28]): 140 µM; MIC (Candida albicans [28]): 70 µM
